In brackets after ≈: the same amount, converted by molar mass.
How the values were obtained:
Type in all cases: functional
Providencia stuartii = assay: Antimicrobial activity against Proteus stuartii by broth microdilution method
Method in brief: (§1)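 Clinical isolates were tested by CLSI broth microdilution in unsupplemented cation-adjusted Mueller-Hinton broth. The read-out was the MIC, reported as MIC90 (μg/ml) per species or phenotypic group. Ceftriaxone, levofloxacin and imipenem were run in parallel as comparators.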

Proteus vulgaris = assay: Antimicrobial activity against Proteus vulgaris by broth microdilution method; method in brief: as §1
Serratia marcescens = assay: Antimicrobial activity against Serratia marcescens by broth microdilution method; method in brief: as §1
Shigella sp. = assay: Antimicrobial activity against Shigella spp. by broth microdilution method; method in brief: as §1
Salmonella sp. = assay: Antimicrobial activity against Salmonella spp. by broth microdilution method; method in brief: as §1
Burkholderia cepacia = assay: Antimicrobial activity against Burkholderia cepacia by broth microdilution method; method in brief: as §1
Pseudomonas aeruginosa [1] = assay: Antimicrobial activity against Pseudomonas aeruginosa by broth microdilution method; method in brief: as §1
Pseudomonas aeruginosa [2] = assay: Antimicrobial activity against multidrug resistant Pseudomonas aeruginosa by broth microdilution method
Method in brief: (§2)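 Isolates of the stated resistance phenotype were tested by CLSI broth microdilution in unsupplemented cation-adjusted Mueller-Hinton broth. Ceftaroline was compared with ceftriaxone, levofloxacin and imipenem. Activity was expressed as MICs (MIC90 in μg/ml).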

[3] = test system: Stenotrophomonas maltophilia; assay: Antimicrobial activity against Stenotrophomonas maltophilia by broth microdilution method; method in brief: as §1
Moraxella catarrhalis = assay: Antimicrobial activity against Moraxella catarrhalis by broth microdilution method; method in brief: as §1
Haemophilus influenzae [4] = assay: Antimicrobial activity against beta-lactamase-negative Haemophilus influenzae by broth microdilution method
Method in brief: (§3)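 CLSI broth microdilution in Haemophilus test medium (cation-adjusted Mueller-Hinton base) against clinical H. influenzae isolates of the stated phenotype. Ceftaroline was compared with ceftriaxone, levofloxacin and imipenem. Activity was expressed as MICs (MIC90 in μg/ml).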

Haemophilus influenzae [5] = assay: Antimicrobial activity against beta-lactamase-positive Haemophilus influenzae by broth microdilution method
Method in brief: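 H. influenzae isolates were tested by CLSI broth microdilution using Haemophilus test medium. The MIC was read and MIC90 (μg/ml) reported for the group. Ceftriaxone, levofloxacin and imipenem served as comparators.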

Haemophilus influenzae [6] = assay: Antimicrobial activity against beta-lactamase-negative ampicillin resistant Haemophilus influenzae by broth microdilution method; method in brief: as §3
Staphylococcus aureus [7] = assay: Antimicrobial activity against methicillin-resistant Staphylococcus aureus by broth microdilution method; method in brief: as §2
Staphylococcus aureus [8] = assay: Antimicrobial activity against methicillin-susceptible Staphylococcus aureus by broth microdilution method; method in brief: as §1
Staphylococcus aureus [9] = assay: Antimicrobial activity against vancomycin-intermediate Staphylococcus aureus by broth microdilution method; method in brief: as §1
Staphylococcus aureus [10] = assay: Antimicrobial activity against vancomycin-resistant Staphylococcus aureus by broth microdilution method; method in brief: as §2
Staphylococcus [11] = assay: Antimicrobial activity against methicillin-resistant coagulase-negative Staphylococcus by broth microdilution method; method in brief: as §2
Staphylococcus [12] = assay: Antimicrobial activity against methicillin-susceptible coagulase-negative Staphylococcus by broth microdilution method; method in brief: as §1
Enterococcus faecalis [13] = assay: Antimicrobial activity against Enterococcus faecalis by broth microdilution method; method in brief: as §1
Enterococcus faecalis [14] = assay: Antimicrobial activity against vancomycin-susceptible Enterococcus faecalis by broth microdilution method; method in brief: as §1
Enterococcus faecium [15] = assay: Antimicrobial activity against Enterococcus faecium by broth microdilution method; method in brief: as §1
Enterococcus faecium [16] = assay: Antimicrobial activity against vancomycin-susceptible Enterococcus faecium by broth microdilution method; method in brief: as §1
Corynebacterium jeikeium = assay: Antimicrobial activity against Corynebacterium jeikeium by broth microdilution method; method in brief: as §1
Listeria monocytogenes = assay: Antimicrobial activity against Listeria monocytogenes by broth microdilution method; method in brief: as §1
Streptococcus agalactiae = assay: Antimicrobial activity against Streptococcus agalactiae by broth microdilution method
Method in brief: (§4)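 Streptococcal isolates were tested by CLSI broth microdilution in cation-adjusted Mueller-Hinton broth supplemented with 3% lysed horse blood. The read-out was the MIC, with MIC90 (μg/ml) reported per group. Ceftriaxone, levofloxacin and imipenem served as comparators.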

Streptococcus pneumoniae [17] = assay: Antimicrobial activity against levofloxacin-resistant Streptococcus pneumoniae by broth microdilution method
Method in brief: (§5)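 CLSI broth microdilution in cation-adjusted Mueller-Hinton broth with 3% lysed horse blood, against streptococcal clinical isolates of the stated phenotype. Ceftaroline was compared with ceftriaxone, levofloxacin and imipenem. Activity was expressed as MICs (MIC90 in μg/ml).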

Streptococcus pneumoniae [18] = assay: Antimicrobial activity against penicillin-resistant Streptococcus pneumoniae by broth microdilution method; method in brief: as §5
Streptococcus pneumoniae [19] = assay: Antimicrobial activity against penicillin-intermediate Streptococcus pneumoniae by broth microdilution method; method in brief: as §5
Streptococcus pneumoniae [20] = assay: Antimicrobial activity against penicillin-susceptible Streptococcus pneumoniae by broth microdilution method; method in brief: as §4
Streptococcus pyogenes [21] = assay: Antimicrobial activity against macrolide-resistant Streptococcus pyogenes by broth microdilution method; method in brief: as §5
Streptococcus pyogenes [22] = assay: Antimicrobial activity against macrolide-susceptible Streptococcus pyogenes by broth microdilution method; method in brief: as §5
Streptococcus viridans = assay: Antimicrobial activity against Streptococcus viridans group clinical isolate by broth microdilution method; method in brief: as §4
Klebsiella aerogenes = assay: Antimicrobial activity against ESBL-negative Enterobacter aerogenes by broth microdilution method; method in brief: as §1
Enterobacter cloacae = assay: Antimicrobial activity against ESBL-negative Enterobacter cloacae by broth microdilution method; method in brief: as §1
Escherichia coli [23] = assay: Antimicrobial activity against ESBL-negative Escherichia coli by broth microdilution method; method in brief: as §1
Escherichia coli [24] = assay: Antimicrobial activity against ESBL-positive Escherichia coli by broth microdilution method; method in brief: as §1
Klebsiella pneumoniae [25] = assay: Antimicrobial activity against ESBL-negative Klebsiella pneumoniae by broth microdilution method; method in brief: as §1
Klebsiella pneumoniae [26] = assay: Antimicrobial activity against ESBL-positive Klebsiella pneumoniae by broth microdilution method; method in brief: as §1
Morganella morganii = assay: Antimicrobial activity against Morganella morganii by broth microdilution method; method in brief: as §1
Proteus mirabilis = assay: Antimicrobial activity against Proteus mirabilis by broth microdilution method; method in brief: as §1
Providencia rettgeri = assay: Antimicrobial activity against Proteus rettgeri by broth microdilution method; method in brief: as §1

`CO/N=C(\C(=O)N[C@@H]1C(=O)N2C(C(=O)O)=C(CSc3nc(=O)c(O)nn3C)CS[C@H]12)c1csc(N)n1` [CEFTRIAXONE] gave an MIC50 (Providencia stuartii) of 0.06 µg/mL (≈ 0.108 µM), an MIC90 (Providencia stuartii) of 0.25 µg/mL (≈ 0.451 µM) and an MIC50 (Proteus vulgaris) of 1 µg/mL (≈ 1.8 µM). For the same compound, the MIC90 (Proteus vulgaris) was over 32 µg/mL, the MIC50 (Serratia marcescens) was 0.25 µg/mL (≈ 0.451 µM) and the MIC90 (Serratia marcescens) was 2 µg/mL (≈ 3.61 µM). The MIC (Shigella sp.) was 0.03 µg/mL (≈ 0.0541 µM), the MIC50 (Shigella sp.) was 0.03 µg/mL (≈ 0.0541 µM) and the MIC90 (Shigella sp.) was 0.06 µg/mL (≈ 0.108 µM). For the same compound, the MIC50 (Salmonella sp.) was 0.06 µg/mL (≈ 0.108 µM), the MIC90 (Salmonella sp.) was over 32 µg/mL and the MIC50 (Burkholderia cepacia) was over 32 µg/mL. It also gave an MIC90 (Burkholderia cepacia) of over 32 µg/mL, an MIC50 (Pseudomonas aeruginosa [1]) of over 32 µg/mL and an MIC90 (Pseudomonas aeruginosa [1]) of over 32 µg/mL. The MIC (Pseudomonas aeruginosa [2]) was 16 µg/mL (≈ 28.9 µM), the MIC50 [3] was over 32 µg/mL and the MIC90 [3] was over 32 µg/mL. It also gave an MIC50 (Moraxella catarrhalis) of 0.5 µg/mL (≈ 0.902 µM), an MIC90 (Moraxella catarrhalis) of 1 µg/mL (≈ 1.8 µM) and an MIC (Haemophilus influenzae [4]) of 0.015 µg/mL (≈ 0.027 µM). For the same compound, the MIC50 (Haemophilus influenzae [4]) was 0.015 µg/mL (≈ 0.027 µM), the MIC90 (Haemophilus influenzae [4]) was 0.015 µg/mL (≈ 0.027 µM) and the MIC (Haemophilus influenzae [5]) was 0.015 µg/mL (≈ 0.027 µM). The MIC50 (Haemophilus influenzae [5]) was 0.015 µg/mL (≈ 0.027 µM), the MIC90 (Haemophilus influenzae [5]) was 0.015 µg/mL (≈ 0.027 µM) and the MIC50 (Haemophilus influenzae [6]) was 0.12 µg/mL (≈ 0.216 µM). The MIC90 (Haemophilus influenzae [6]) was 0.12 µg/mL (≈ 0.216 µM), the MIC50 (Staphylococcus aureus [7]) was 32 µg/mL (≈ 57.7 µM) and the MIC50 (Staphylococcus aureus [8]) was 4 µg/mL (≈ 7.21 µM). It also gave an MIC90 (Staphylococcus aureus [8]) of 4 µg/mL (≈ 7.21 µM), an MIC50 (Staphylococcus aureus [9]) of over 32 µg/mL and an MIC90 (Staphylococcus aureus [9]) of over 32 µg/mL. It also gave an MIC (Staphylococcus aureus [10]) of over 32 µg/mL, an MIC50 (Staphylococcus [11]) of 16 µg/mL (≈ 28.9 µM) and an MIC90 (Staphylococcus [11]) of over 32 µg/mL. The MIC50 (Staphylococcus [12]) was 2 µg/mL (≈ 3.61 µM), the MIC90 (Staphylococcus [12]) was 8 µg/mL (≈ 14.4 µM) and the MIC50 (Enterococcus faecalis [13]) was over 32 µg/mL. It also gave an MIC90 (Enterococcus faecalis [13]) of over 32 µg/mL, an MIC (Enterococcus faecalis [14]) of over 32 µg/mL and an MIC50 (Enterococcus faecalis [14]) of over 32 µg/mL. It also gave an MIC90 (Enterococcus faecalis [14]) of over 32 µg/mL, an MIC (Enterococcus faecium [15]) of over 32 µg/mL and an MIC50 (Enterococcus faecium [15]) of over 32 µg/mL. It also gave an MIC90 (Enterococcus faecium [15]) of over 32 µg/mL, an MIC50 (Enterococcus faecium [16]) of over 32 µg/mL and an MIC90 (Enterococcus faecium [16]) of over 32 µg/mL. The MIC50 (Corynebacterium jeikeium) was over 32 µg/mL, the MIC90 (Corynebacterium jeikeium) was over 32 µg/mL and the MIC50 (Listeria monocytogenes) was over 32 µg/mL. The MIC90 (Listeria monocytogenes) was over 32 µg/mL, the MIC (Streptococcus agalactiae) was 0.06 µg/mL (≈ 0.108 µM) and the MIC50 (Streptococcus agalactiae) was 0.06 µg/mL (≈ 0.108 µM). It also gave an MIC90 (Streptococcus agalactiae) of 0.12 µg/mL (≈ 0.216 µM), an MIC50 (Streptococcus pneumoniae [17]) of 0.25 µg/mL (≈ 0.451 µM) and an MIC90 (Streptococcus pneumoniae [17]) of 2 µg/mL (≈ 3.61 µM). It also gave an MIC50 (Streptococcus pneumoniae [18]) of 2 µg/mL (≈ 3.61 µM), an MIC90 (Streptococcus pneumoniae [18]) of 8 µg/mL (≈ 14.4 µM) and an MIC50 (Streptococcus pneumoniae [19]) of 0.25 µg/mL (≈ 0.451 µM). It also gave an MIC90 (Streptococcus pneumoniae [19]) of 0.5 µg/mL (≈ 0.902 µM), an MIC50 (Streptococcus pneumoniae [20]) of 0.03 µg/mL (≈ 0.0541 µM) and an MIC90 (Streptococcus pneumoniae [20]) of 0.06 µg/mL (≈ 0.108 µM). For the same compound, the MIC (Streptococcus pyogenes [21]) was 0.015 µg/mL (≈ 0.027 µM), the MIC50 (Streptococcus pyogenes [21]) was 0.015 µg/mL (≈ 0.027 µM) and the MIC90 (Streptococcus pyogenes [21]) was 0.03 µg/mL (≈ 0.0541 µM). It also gave an MIC (Streptococcus pyogenes [22]) of 0.015 µg/mL (≈ 0.027 µM), an MIC50 (Streptococcus pyogenes [22]) of 0.015 µg/mL (≈ 0.027 µM) and an MIC90 (Streptococcus pyogenes [22]) of 0.03 µg/mL (≈ 0.0541 µM). It also gave an MIC50 (Streptococcus viridans) of 0.12 µg/mL (≈ 0.216 µM), an MIC90 (Streptococcus viridans) of 1 µg/mL (≈ 1.8 µM) and an MIC50 (Klebsiella aerogenes) of 0.12 µg/mL (≈ 0.216 µM). For the same compound, the MIC90 (Klebsiella aerogenes) was over 32 µg/mL, the MIC50 (Enterobacter cloacae) was 0.25 µg/mL (≈ 0.451 µM) and the MIC90 (Enterobacter cloacae) was 0.5 µg/mL (≈ 0.902 µM). For the same compound, the MIC50 (Escherichia coli [23]) was 0.06 µg/mL (≈ 0.108 µM), the MIC90 (Escherichia coli [23]) was 0.25 µg/mL (≈ 0.451 µM) and the MIC50 (Escherichia coli [24]) was over 32 µg/mL. It also gave an MIC90 (Escherichia coli [24]) of over 32 µg/mL, an MIC50 (Klebsiella pneumoniae [25]) of 0.06 µg/mL (≈ 0.108 µM) and an MIC90 (Klebsiella pneumoniae [25]) of 0.12 µg/mL (≈ 0.216 µM). It also gave an MIC50 (Klebsiella pneumoniae [26]) of 32 µg/mL (≈ 57.7 µM), an MIC90 (Klebsiella pneumoniae [26]) of over 32 µg/mL and an MIC50 (Morganella morganii) of 0.5 µg/mL (≈ 0.902 µM). For the same compound, the MIC90 (Morganella morganii) was 32 µg/mL (≈ 57.7 µM), the MIC (Proteus mirabilis) was 0.015 µg/mL (≈ 0.027 µM) and the MIC50 (Proteus mirabilis) was 0.015 µg/mL (≈ 0.027 µM). For the same compound, the MIC90 (Proteus mirabilis) was 0.015 µg/mL (≈ 0.027 µM), the MIC50 (Providencia rettgeri) was 0.06 µg/mL (≈ 0.108 µM) and the MIC90 (Providencia rettgeri) was 0.25 µg/mL (≈ 0.451 µM).

Source: ChEMBL document CHEMBL1629657, “In vitro antimicrobial activity of a new cephalosporin, ceftaroline, and determination of quality control ranges for MIC testing” (2009)
